Measurements taken from ChEMBL document CHEMBL1926507, “Discovery of a new class of bicyclic substituted hydroxyphenylmethanones as 17β-hydroxysteroid dehydrogenase type 2 (17β-HSD2) inhibitors for the treatment of osteoporosis” (Eur J Med Chem, 2012).

Tests used:
[1] = molecular target: T1, 17-beta-hydroxysteroid dehydrogenase type 1 (Homo sapiens) (UniProt P14061); test: Inhibition of human cytosolic 17beta-HSD1 using [2,4,6,7-3H]E1 as substrate at 1 uM after 10 mins by radioflow detector
T1 sequence (whole entry): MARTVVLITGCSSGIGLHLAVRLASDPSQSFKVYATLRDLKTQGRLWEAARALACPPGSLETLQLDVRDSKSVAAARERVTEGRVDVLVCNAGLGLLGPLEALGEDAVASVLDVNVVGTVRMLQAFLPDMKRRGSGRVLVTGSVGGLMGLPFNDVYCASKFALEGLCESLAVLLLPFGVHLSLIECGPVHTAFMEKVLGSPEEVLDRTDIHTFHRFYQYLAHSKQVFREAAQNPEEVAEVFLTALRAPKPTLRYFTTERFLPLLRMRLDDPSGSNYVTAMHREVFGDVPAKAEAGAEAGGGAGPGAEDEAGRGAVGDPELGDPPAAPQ
How it was run: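 Cytosolic fraction from human placenta incubated with NADH (500 µM), test compound and unlabeled plus [2,4,6,7-3H]-E1 (final 500 nM) for 10 min at 37 °C. Phosphate buffer 50 mM with 20% glycerol and 1 mM EDTA. Inhibitor stocks made in DMSO. Reaction stopped with HgCl2 and extracted with ether. Substrate and product separated by HPLC with radioflow detection. Values are the mean of three determinations.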

[2] = molecular target: T2, 17-beta-hydroxysteroid dehydrogenase type 2 (Homo sapiens) (UniProt P37059); test: Inhibition of human microsomal 17beta-HSD2 using [2,4,6,7-3H]E2 as substrate at 1 uM after 20 mins by radioflow detector
T2 sequence (whole entry): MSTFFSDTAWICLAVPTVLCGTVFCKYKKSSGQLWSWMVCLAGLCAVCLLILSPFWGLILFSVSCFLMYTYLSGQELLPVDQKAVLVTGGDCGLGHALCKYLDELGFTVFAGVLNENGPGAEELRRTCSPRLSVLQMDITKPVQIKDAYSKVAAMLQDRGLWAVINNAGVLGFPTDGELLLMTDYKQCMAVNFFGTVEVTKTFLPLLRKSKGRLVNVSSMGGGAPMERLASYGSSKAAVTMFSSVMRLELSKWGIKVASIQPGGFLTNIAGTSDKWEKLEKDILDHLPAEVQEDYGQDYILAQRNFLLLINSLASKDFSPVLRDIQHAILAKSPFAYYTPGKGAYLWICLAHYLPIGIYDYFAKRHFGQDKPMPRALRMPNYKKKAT
How it was run: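 Microsomal fraction from human placenta incubated at 37 °C for 20 min with NAD+ (1500 µM), inhibitor and unlabeled plus [2,4,6,7-3H]-E2 (final 500 nM). Phosphate buffer 50 mM with 20% glycerol and 1 mM EDTA. Inhibitor stocks made in DMSO. Reaction stopped with HgCl2 and extracted with ether. E2 and E1 separated by HPLC with radioflow detection. Values are the mean of three determinations.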

[3] = molecular target: T3, 17-beta-hydroxysteroid dehydrogenase type 2 (Homo sapiens, UniProt P37059); test: Inhibition of human microsomal 17beta-HSD2 in cell-free system using [2,4,6,7-3H]E2 as substrate after 20 mins by radioflow detector
T3 sequence (P37059 whole entry): T2 sequence (whole entry)

[4] = species: Homo sapiens; test: Selectivity ratio of IC50 for human cytosolic 17beta-HSD1 to IC50 for human microsomal 17beta-HSD2
How it was run: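 Ratio calculated as IC50(17β-HSD1)/IC50(17β-HSD2). 17β-HSD1 was measured in placental cytosol with [3H]-E1 + E1 (500 nM) and NADH (0.5 mM). 17β-HSD2 was measured in placental microsomes with [3H]-E2 + E2 (500 nM) and NAD+ (1.5 mM). Each IC50 is the mean of three determinations.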

[5] = molecular target: T4, 17-beta-hydroxysteroid dehydrogenase type 1 (Homo sapiens, UniProt P14061); test: Inhibition of human cytosolic 17beta-HSD1 in cell-free system using [2,4,6,7-3H]E1 as substrate after 10 mins by radioflow detector
T4 sequence (P14061 whole entry): T1 sequence (whole entry)

[6] = molecular target: Estrogen receptor beta (Homo sapiens) (UniProt Q92731); test: Displacement of [3H]E2 from human recombinant ERbeta after 1 hr by liquid scintillation counting relative to estradiol
How it was run: (§1)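 Recombinant human ERα or ERβ (0.25 pmol) incubated with [3H]-E2 (10 nM) and test compound for 1 h at room temperature, DMSO 5% final. Non-specific binding defined with diethylstilbestrol. Receptor-ligand complexes captured on hydroxyapatite, washed, resuspended in ethanol, and counted by liquid scintillation. IC50 for [3H]-E2 displacement taken from sigmoidal curves. RBA = IC50(E2)/IC50(compound) × 100, with unlabeled E2 as reference.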

[7] = molecular target: T5, Estrogen receptor (Homo sapiens) (UniProt P03372); test: Displacement of [3H]E2 from human recombinant ERalpha after 1 hr by liquid scintillation counting relative to estradiol; how it was run: as §1
T5 sequence (whole entry): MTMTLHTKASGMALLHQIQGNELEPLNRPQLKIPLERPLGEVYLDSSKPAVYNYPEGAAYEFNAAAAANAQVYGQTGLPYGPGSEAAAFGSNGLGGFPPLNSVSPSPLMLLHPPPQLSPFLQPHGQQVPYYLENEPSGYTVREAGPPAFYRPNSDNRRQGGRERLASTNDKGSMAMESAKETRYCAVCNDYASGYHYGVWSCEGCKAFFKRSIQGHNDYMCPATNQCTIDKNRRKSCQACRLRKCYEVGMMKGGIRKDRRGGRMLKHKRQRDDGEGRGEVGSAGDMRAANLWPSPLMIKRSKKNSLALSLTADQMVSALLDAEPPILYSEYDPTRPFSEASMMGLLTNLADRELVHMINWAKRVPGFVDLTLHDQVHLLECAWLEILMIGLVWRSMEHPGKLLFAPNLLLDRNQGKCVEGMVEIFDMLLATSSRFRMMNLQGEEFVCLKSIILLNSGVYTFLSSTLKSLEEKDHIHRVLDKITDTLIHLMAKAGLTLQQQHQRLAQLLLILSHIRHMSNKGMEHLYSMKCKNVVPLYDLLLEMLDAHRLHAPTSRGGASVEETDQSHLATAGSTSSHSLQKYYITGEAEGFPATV

Chain of Estrogen receptor beta (Homo sapiens) (Q92731 whole entry): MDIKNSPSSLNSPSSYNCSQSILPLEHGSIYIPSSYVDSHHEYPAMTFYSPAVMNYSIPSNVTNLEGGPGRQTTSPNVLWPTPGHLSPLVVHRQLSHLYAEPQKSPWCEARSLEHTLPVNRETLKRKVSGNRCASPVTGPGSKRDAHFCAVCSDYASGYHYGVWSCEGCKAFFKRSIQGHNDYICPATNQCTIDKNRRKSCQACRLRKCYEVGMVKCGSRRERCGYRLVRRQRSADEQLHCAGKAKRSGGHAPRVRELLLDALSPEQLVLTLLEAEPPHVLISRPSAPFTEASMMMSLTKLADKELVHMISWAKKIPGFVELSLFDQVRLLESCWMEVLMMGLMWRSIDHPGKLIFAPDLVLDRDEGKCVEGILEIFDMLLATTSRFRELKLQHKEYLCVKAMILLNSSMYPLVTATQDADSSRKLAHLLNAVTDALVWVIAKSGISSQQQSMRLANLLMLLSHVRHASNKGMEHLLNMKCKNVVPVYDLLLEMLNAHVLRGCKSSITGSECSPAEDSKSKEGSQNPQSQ

Row | SMILES | inhibition [1] [%] | inhibition [2] [%] | IC50 [3] [nM] | Ratio IC50 [4] | IC50 [5] [nM] | RBA [6] [%] | RBA [7] [%]
1 | Cc1cc(-c2cccc(C(=O)c3cc(O)cc(F)c3)n2)ccc1O | < 10 | 57 | – | – | – | – | –
2 | Cc1cc(-c2cccc(C(=O)c3cccc(O)c3)n2)ccc1O | < 10 | 84 | – | – | – | – | –
3 | Cc1cc(-c2cccc(C(=O)c3ccc(F)c(O)c3)n2)ccc1O | < 10 | 62 | 757 | 30 | 22400 | – | –
4 | Cc1cc(O)ccc1-c1cccc(C(=O)c2cccc(O)c2)n1 | < 10 | 18 | – | – | – | – | –
5 | Cc1cc(-c2cccc(C(=O)c3ccc(C)c(O)c3)n2)ccc1O | < 10 | 28 | – | – | – | – | –
6 | O=C(c1cccc(O)c1)c1cccc(-c2ccc(O)c(F)c2)n1 | 47 | 40 | – | – | – | – | –
7 | Cc1cc(-c2cccc(C(=O)c3cccc(O)c3)c2)ccc1O | 50 | 77 | 379 | 1 | 475 | – | –
8 | O=C(c1cccc(O)c1)c1cccc(-c2ccc(O)cc2F)n1 | 64 | 56 | – | – | – | – | –
9 | Cc1cc(-c2ccc(C(=O)c3cccc(O)c3)cn2)ccc1O | 58 | 84 | 220 | 3 | 567 | – | –
10 | Cc1cc(-c2ccc(C(=O)c3ccc(F)c(O)c3)cc2)ccc1O | 79 | 98 | 34 | 9 | 289 | < 0.1 | < 0.1
11 | O=C(c1ccc(-c2ccc(O)c(Cl)c2)cc1)c1ccc(F)c(O)c1 | 95 | 100 | 24 | 2 | 53 | < 0.1 | < 0.1
12 | O=C(c1cccc(O)c1)c1cccc(-c2ccc(O)c(Cl)c2)n1 | < 10 | 55 | 752 | 81 | 60600 | – | –
13 | Cc1cc(-c2ccc(C(=O)c3cccc(O)c3)s2)ccc1O | – | – | – | 0.02 | – | – | –
14 | Cc1cc(-c2ccc(C(=O)c3ccc(F)c(O)c3)nc2)ccc1O | 47 | 84 | 101 | 13 | 1270 | < 0.1 | < 0.1
15 | O=C(c1cccc(O)c1)c1cccc(-c2ccccc2O)n1 | < 10 | < 10 | – | – | – | – | –
16 | Cc1cc(-c2ccc(C(=O)c3cccc(O)c3)nc2)ccc1O | 24 | 73 | 260 | 21 | 5480 | < 0.1 | < 0.1
17 | O=C(c1ccc(F)c(O)c1)c1ccc(-c2ccc(O)c(Cl)c2)cn1 | 50 | 87 | 153 | 7 | 1010 | – | –
18 | O=C(c1ccc(-c2ccc(O)c(F)c2)cc1)c1cccc(O)c1 | 26 | 68 | 525 | 5 | 2430 | – | –
19 | Cc1cc(-c2ccc(C(=O)c3cc(O)cc(F)c3)cc2)ccc1O | 84 | 100 | 31 | 5 | 159 | < 0.1 | < 0.1
20 | Cc1cc(-c2ccc(C(=O)c3cccc(O)c3)cc2)ccc1O | 58 | 90 | 132 | 3 | 413 | < 0.1 | < 0.1
21 | O=C(c1ccc(-c2ccc(O)c(Cl)c2)cc1)c1cccc(O)c1 | 66 | 92 | 153 | 4 | 571 | < 0.1 | < 0.1
22 | O=C(c1ccc(-c2ccc(O)cc2Cl)cc1)c1cccc(O)c1 | 43 | 80 | 176 | 11 | 1760 | – | –
23 | O=C(c1cccc(O)c1)c1cccc(-c2ccc(O)cc2)n1 | < 10 | 16 | – | – | – | – | –
24 | Cc1cc(-c2ccc(C(=O)c3ccc(F)c(F)c3)cc2)ccc1O | 16 | 11 | – | – | – | – | –
25 | O=C(c1cccc(O)c1)c1cccc(-c2cccc(O)c2)n1 | < 10 | < 10 | – | – | – | – | –
